Test results reported in PubChem BioAssay.
Calls of active or inactive are those of the source.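 The calls were made as follows, unless noted: active = fluorescence slope after compound addition differing from the mean of all tested samples at 99.7% confidence, mostly higher but some lower; inactive = the rest.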

Columns and labels:
[1] = inhibitors of TNFa-induced NFkB p65 translocation, primary screen, imaging, HUVEC, MLSMR starter and 10KST1 sets (AID 438;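 active = inhibition above 20% together with a positive visual image hit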;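 also: compound added about 3h40 before a 20 min TNFalpha stimulation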;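 as to inhibition: signal is the nuclear over cytoplasmic p65 intensity ratio per well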); details: HUVEC TNFa-induced p65 nuclear translocation; cell count: measured here: nuclei count (cytotoxicity indicator), at 2.08 µM; inhibition: at 2 µM, stronger effect = higher value, 0% TNFa-plus-vehicle, 100% no-TNFa wells
[2] = inhibitors of mutant huntingtin aggregation, primary screen, imaging, exon1htt(103Q)mCFP cells, high-content imaging (AID 483;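 active = visual image review flags a hit and inhibition of aggregation exceeds 20%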;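 also: compound exposure lasted 3 days before fixation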;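 as to nuclei count: percent of the per-plate median nuclei count of sample wells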); details: exon1htt(103Q)mCFP cell line, aggregate imaging, at 2 µM; inhibition of aggregation: stronger effect = higher value; nuclei count: measured here: cell count, toxicity
[3] = inhibitors of E-selectin induction by TNFa, primary screen, imaging, HUVEC, immunofluorescence, MLSMR starter and 10KST1 sets (AID 487;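 active = visually confirmed hit in the image check and inhibition above 20%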;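 as to inhibition: signal is fraction of cell area covered by stained E-selectin grains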;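 as to nuclei count: 100% = median nuclei count of all wells on the same plate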); details: HUVEC TNFalpha-induced E-selectin immunofluorescence imaging, at 2 µM; inhibition: stronger effect = higher value; nuclei count: measured here: cell number, toxicity
[4] = target: Voltage-gated potassium channel subunit beta-2 (Rattus norvegicus) (UniProt P62483); test: KvBeta enzyme negative modulators, primary screen, biochemical, NADPH fluorescence (AID 622;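 active = fluorescence slope higher than the sample average by over 3 SD, cut at about -0.22 in these data, passing the limit was not always enough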;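 also: slope of raw intensity against log time taken from 70 to 1610 s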); details: recombinant KvBeta, 4-cyanobenzaldehyde reduction, at 10 µM, stronger effect = higher value
[5] = target: Voltage-gated potassium channel subunit beta-2 (Rattus norvegicus) (UniProt P62483); test: KvBeta positive modulators, primary screen, biochemical, NADPH fluorescence (AID 623;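 active = NADPH fluorescence slope more negative than the mean of all samples by about 3 SD, 99.7% confidence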;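 also: fluorescence intensity change per second fitted from 20 to 320 s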); details: Recombinant KvBeta, NADPH fluorescence decrease slope, 10 min; at 10 µM; stronger effect = lower value
[6] = target: Muscarinic acetylcholine receptor M4 (Homo sapiens) (UniProt P08173); test: compounds altering M4/GIRK thallium flux, either direction, primary screen, M4 allosteric agonist project, cell-based, HEK293 M4/GIRK, BTC-AM (AID 625); details: at 10 µM, actives lie on both sides;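 also: thallium influx through GIRK channels coupled to M4 in HEK293 cells with BTC-AM dye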
Summary of the method: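 Material: M4/GIRK1/GIRK2 stable HEK293 cell line. Medium: pH 7.3 thallium assay buffer. Dosing: single compound concentration, 10 µM final. Schedule: 1 h dye loading, 2 min kinetic read. Measured by: kinetic fluorescence with BTC-AM dye. Read-out: post-addition slope, 15–24 s, of baseline-normalized fluorescence. Benchmarks: carbachol and DMSO controls.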

[7] = inhibitors of Sendai virus-induced IRF3 signaling, primary screen, TLR/RLR signaling modifier project, cell-based, Sendai virus stimulus, luciferase, 10K MLSCN set (AID 602276;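 active = inhibition at or above 50% at 10 µM; inactive = inhibition below 50%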;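 also: firefly luciferase from ISG56 promoter only with Renilla not read in this screen; 0% = Sendai virus plus DMSO and 100% = medium plus DMSO without virus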); details: HEK293 RL24 IRF3 luciferase reporter, at 10 µM, stronger effect = higher value
[8] = inhibitors of poly I:C-induced TLR3 signaling, primary screen, cell-based, poly I:C stimulus, luciferase, 10K MLSCN set (AID 602277;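 active = inhibition of the reporter signal at or above 50%; inactive = inhibition below 50%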); details: HEK293-TLR3 RL24 IRF3 luciferase reporter, at 10 µM, stronger effect = higher value

Chain of Muscarinic acetylcholine receptor M4 (Homo sapiens) (P08173 whole entry, looked up): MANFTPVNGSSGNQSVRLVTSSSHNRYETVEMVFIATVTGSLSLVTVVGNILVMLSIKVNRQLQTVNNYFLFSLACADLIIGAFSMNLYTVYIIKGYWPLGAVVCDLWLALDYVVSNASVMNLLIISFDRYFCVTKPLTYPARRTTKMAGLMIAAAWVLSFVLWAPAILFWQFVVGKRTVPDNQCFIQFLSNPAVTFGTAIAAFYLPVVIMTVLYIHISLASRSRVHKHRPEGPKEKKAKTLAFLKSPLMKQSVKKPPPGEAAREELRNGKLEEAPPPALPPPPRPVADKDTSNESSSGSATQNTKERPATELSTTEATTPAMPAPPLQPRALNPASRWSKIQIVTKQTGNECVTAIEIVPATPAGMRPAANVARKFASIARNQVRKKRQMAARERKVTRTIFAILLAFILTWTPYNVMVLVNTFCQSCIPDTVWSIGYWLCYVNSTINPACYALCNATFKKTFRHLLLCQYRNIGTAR
Chain of Voltage-gated potassium channel subunit beta-2 (Rattus norvegicus) (P62483 whole entry, looked up): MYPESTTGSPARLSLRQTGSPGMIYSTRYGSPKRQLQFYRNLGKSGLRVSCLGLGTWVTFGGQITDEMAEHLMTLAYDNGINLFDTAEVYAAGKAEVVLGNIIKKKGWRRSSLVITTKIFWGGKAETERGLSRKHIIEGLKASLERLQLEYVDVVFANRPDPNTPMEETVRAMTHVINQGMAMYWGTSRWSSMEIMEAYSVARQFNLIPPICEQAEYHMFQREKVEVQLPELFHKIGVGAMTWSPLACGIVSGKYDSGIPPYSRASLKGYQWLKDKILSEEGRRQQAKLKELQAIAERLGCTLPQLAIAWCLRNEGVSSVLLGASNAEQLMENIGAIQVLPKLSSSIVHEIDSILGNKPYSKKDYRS

Structure (SMILES)	cell count [1]	inhibition [1]	inhibition of aggregation [2]	nuclei count [2]	inhibition [3]	nuclei count [3]	fluorescence slope [4]	NADPH fluorescence slope [5]	fluorescence slope [6]	inhibition [7]	inhibition [8]
COc1ccccc1-n1cnnc1SCC(=O)c1ccc[nH]1	544	6.1% (inactive)	6.1% (inactive)	96.8%	17.5% (inactive)	77.8%	-0.532 (inactive)	-4.3e-05 (inactive)	0.00668 (inactive)	9.86% (inactive)	10.8% (inactive)
Cc1ccc(C(=O)Nc2nc3c(s2)CCCC3)o1	341	-4% (inactive)	-8.3% (inactive)	101%	-96.9% (inactive)	120%	-0.561 (inactive)	-4.4e-05 (inactive)	0.00262 (inactive)	-30.4% (inactive)	-89.5% (inactive)
CCn1c(=O)cc(OCC(=O)NCCCN2CC(C)CC(C)C2)c2ccccc21 (centres undefined)	395	-5.5% (inactive)	-18.3% (inactive)	111%	-25% (inactive)	123%	-0.511 (inactive)	-0.000129 (inactive)	0.00485 (inactive)	69.4% (active)	55.8% (active)
CN1C(=O)NC(NC(=O)C2CCCCC2)(C(F)(F)F)C1=O (centres undefined)	650	1.4% (inactive)	0.6% (inactive)	97.1%	3.3% (inactive)	99.5%	-0.579 (inactive)	-2.4e-05 (inactive)	0.0049 (inactive)	17% (inactive)	17.5% (inactive)
COc1ccccc1-c1cn[nH]c(=S)n1	428	1.6% (inactive)	4.2% (inactive)	93%	-41.2% (inactive)	101%	-0.576 (inactive)	2.7e-05 (inactive)	0.00535 (inactive)	-32.7% (inactive)	-25.8% (inactive)
COc1cccc(C2=NOC(C(=O)Nc3ccc(C(C)=O)cc3)C2)c1 (centres undefined)	808	-16.3% (inactive)	-6.4% (inactive)	107%	-49.8% (inactive)	80%	-0.583 (inactive)	2.1e-05 (inactive)	0.00535 (inactive)	-34.2% (inactive)	-61.5% (inactive)
CCOC(=O)N1CCN(CC(=O)Nc2c(C(=O)OC)[nH]c3cccc(Cl)c23)CC1	556	-15.5% (inactive)	-5.4% (inactive)	96.1%	-23.3% (inactive)	94%	-0.214 (inactive)	-2.3e-05 (inactive)	0.00534 (inactive)	20% (inactive)	-2.65% (inactive)
CCN1CCN(c2nc(-c3cccnc3)nc3ccccc23)CC1	598	11.2% (inactive)	-11.6% (inactive)	94.7%	-58.2% (inactive)	103%	-0.468 (inactive)	2.1e-05 (inactive)	0.00671 (inactive)	12.9% (inactive)	37.7% (inactive)
Cc1csc(NC(=O)c2cccc(S(=O)(=O)N3CCCCC3)c2)n1	352	7.4% (inactive)	-9.9% (inactive)	96.8%	-30.5% (inactive)	109%	-0.587 (inactive)	-3e-05 (inactive)	0.00964 (inactive)	-5.34% (inactive)	16.9% (inactive)
CCOC(=O)CSc1nc2ccccc2c(=O)n1NC(=O)c1ccccc1	472	-5.7% (inactive)	-2% (inactive)	119%	10.7% (inactive)	92.2%	-0.445 (inactive)	3.6e-06 (inactive)	0.00551 (inactive)	1.47% (inactive)	-19.8% (inactive)
CC(C)(C)N=C1NC(=NC(C)(C)C)c2ccccc21	716	2.3% (inactive)	-5.7% (inactive)	106%	-18.9% (inactive)	107%	-0.525 (inactive)	-7.9e-06 (inactive)	0.00395 (inactive)	5.9% (inactive)	5.38% (inactive)
c1ccc(OCCOc2ncnc3sccc23)cc1	395	-22% (inactive)	-0.7% (inactive)	106%	-62.1% (inactive)	125%	-0.583 (inactive)	-5e-05 (inactive)	0.00602 (inactive)	-2.1% (inactive)	-65.8% (inactive)
O=C(CCn1c(=O)sc2ccccc21)NC1=NCCS1	620	-25.8% (inactive)	8.6% (inactive)	102%	-118% (inactive)	121%	-0.464 (inactive)	8e-05 (inactive)	0.00544 (inactive)	-9.67% (inactive)	-5.87% (inactive)
CSc1ccccc1C(=O)NC1CC2CCC1C2 (centres undefined)	246	4.5% (inactive)	13.1% (inactive)	93.5%	15.4% (inactive)	91.1%	-0.535 (inactive)	-1.1e-05 (inactive)	0.00469 (inactive)	24.1% (inactive)	24.1% (inactive)
